Activity calls are given as the source filed them. No cut-off for these calls is given here.

In general, IC50 refers to the concentration that gives 50% inhibition.

The subject of one experiment is HCT-116. Briefly: Induction of apoptosis in human HCT116 cells at 1 to 16 uM after 24 hrs by Yo-Pro-1/PI staining-based FACS flow cytometric analysis. The class given is functional, cell-based.
Details: not given
In a few lines:
(§1)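 HCT116 cells were grown in McCoy's medium with 10% FBS at 37 °C, 5% CO2, to 50% confluence, then treated for 24 h. They were trypsinized, washed in cold PBS and brought to ~1×10^6 cells/mL. Staining was 30 min on ice with 0.1 μM Yo-Pro-1 (apoptotic) and 3 μg/mL PI (necrotic), final concentrations. Flow cytometry used 488 nm excitation. Gates were set with DMSO and 10 μM camptothecin (24 h) controls, excluding debris.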
For orientation: Flow cytometry measures light scatter and fluorescence of single cells or particles in a stream.
As for `Cc1c(O)cc2c(c1O)C(=O)[C@@]1(Cl)C[C@@H](Cl)C(C)(C)O[C@@]1(C[C@H]1C(C)(C)[C@@H](Cl)CC[C@]1(C)O)C2=O`, the outcome was Active.

The test system of a further experiment is HCT-116. Briefly: Induction of apoptosis in human HCT116 cells at 4 uM after 24 hrs by Yo-Pro-1/PI staining-based FACS flow cytometric analysis. The class given is functional, cell-based.
Details: not given
In a few lines:
as §1
Regarding `Cc1c(O)cc2c(c1O)C(=O)[C@@]1(Cl)C[C@@H](Cl)C(C)(C)O[C@@]1(C[C@H]1C(C)(C)[C@H]3CC[C@]1(C)O3)C2=O`, the outcome was Active.

Take `C=C1CC[C@H](Cl)C(C)(C)[C@@H]1C[C@@]12OC(C)(C)[C@H](Cl)C[C@]1(Cl)C(=O)c1c(cc(O)c(C)c1O)C2=O`: the outcome was Active.

The test system of the next experiment is HCT-116. The experiment is described as follows: Induction of apoptosis in human HCT116 cells after 24 hrs by Yo-Pro-1/PI staining-based FACS flow cytometric analysis. The class given is functional, cell-based.
Details: not given
An outline of the steps:
as §1
Regarding `Cc1c(O)cc2c(c1O)C(=O)[C@@]1(Cl)C[C@@H](Cl)C(C)(C)O[C@@]1(C[C@H]1C(C)(C)[C@H]3CC[C@]1(C)O3)C2=O`, the Activity entry was “Dose-dependent effect”.

Consider `C=C1CC[C@H](Cl)C(C)(C)[C@@H]1C[C@@]12OC(C)(C)[C@H](Cl)C[C@]1(Cl)C(=O)c1c(cc(O)c(C)c1O)C2=O`, for which the Activity entry is “Dose-dependent effect”.

For `C=C1CC[C@H](Cl)C(C)(C)[C@@H]1C[C@@]12OC(C)(C)[C@H](Cl)C[C@]1(Cl)C(=O)C1=C(C2=O)C(=[N+]=[N-])C(=O)C(C)=C1O`, the Activity result is “Dose-dependent effect”.

`Cc1c(O)cc2c(c1O)C(=O)[C@@]1(Cl)C[C@@H](Cl)C(C)(C)O[C@@]1(C[C@H]1C(C)(C)[C@@H](Cl)CC[C@]1(C)O)C2=O`: the Activity entry was “Dose-dependent effect”.

In the next experiment the test system is HCT-116. Briefly: Induction of cell death in human HCT116 cells at 1 to 16 uM after 24 hrs by Yo-Pro-1/PI staining-based FACS flow cytometric analysis. The class given is functional.
Details: not given
In a few lines: as §1
With `Cc1c(O)cc2c(c1O)C(=O)[C@@]1(Cl)C[C@@H](Cl)C(C)(C)O[C@@]1(C[C@H]1C(C)(C)[C@@H](Cl)CC[C@]1(C)O)C2=O`, the result was Active.

The test system of the next experiment is HCT-116. Briefly: Induction of cell death in human HCT116 cells at 32 uM after 24 hrs by Yo-Pro-1/PI staining-based FACS flow cytometric analysis. The class given is functional.
Details: not given
In a few lines: as §1
As to `C=C1CC[C@H](Cl)C(C)(C)[C@@H]1C[C@@]12OC(C)(C)[C@H](Cl)C[C@]1(Cl)C(=O)C1=C(C2=O)C(=[N+]=[N-])C(=O)C(C)=C1O`, the outcome was Active.

The test system of another experiment is HCT-116. Briefly: Antiproliferative activity against human HCT116 cells assessed as cell viability after 72 hrs by MTS assay. The class given is functional, cell-based. The conditions noted are these: HCT-116, 72 h. An outline of the steps: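 HCT-116 cells plated, left overnight at 37 °C in 5% CO2/air, then given compound from 10 mg/mL DMSO stock at 100 μM top concentration with serial dilution. After 72 h, MTS/PMS added for 3 h and formazan read at 490 nm. IC50 with 95% CI calculated from viability. Etoposide positive control, DMSO negative control.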
Background: Tetrazolium dyes change colour on reduction, which living cells bring about.
Take `COc1cc([C@@H]2c3cc4c(cc3[C@@H](O[C@@H]3O[C@@H]5CO[C@@H](C)O[C@H]5[C@H](O)[C@H]3O)[C@H]3COC(=O)[C@H]23)OCO4)cc(OC)c1O` [ETOPOSIDE]: the IC50 was found to be 1 µM.

With `Cc1c(O)cc2c(c1O)C(=O)[C@@]1(Cl)C[C@@H](Cl)C(C)(C)O[C@@]1(C[C@H]1C(C)(C)[C@H]3CC[C@]1(C)O3)C2=O`, the IC50 worked out at 17 µM.

As to `Cc1c(O)cc2c(c1O)C(=O)[C@H]1C[C@@H](Br)C(C)(C)O[C@@]1(C[C@H]1C(C)(C)[C@@H](Br)CC[C@]1(C)O)C2=O`, the IC50 came to 49 µM.

Consider `Cc1c(O)cc2c(c1O)C(=O)[C@@]1(Cl)C[C@@H](Br)C(C)(C)O[C@@]1(C[C@H]1C(C)(C)[C@H]3CC[C@]1(C)O3)C2=O`, for which the 50% inhibitory concentration (IC50) was greater than 100 µM.

Take `C=C1CC[C@H](Cl)C(C)(C)[C@@H]1C[C@@]12OC(C)(C)[C@H](Cl)C[C@]1(Cl)C(=O)c1c(O)cc(O)cc1C2=O`: the IC50 was 2 µM.

With `C=C1CC[C@H](Cl)C(C)(C)[C@@H]1C[C@@]12OC(C)(C)[C@H](Cl)C[C@]1(Cl)C(=O)c1c(cc(O)c(C)c1O)C2=O`, the IC50 was 3 µM.

As for `CC(C)=CCC/C(C)=C/C[C@@]12OC(C)(C)[C@H](Br)C[C@]1(Cl)C(=O)c1c(cc(O)c(C)c1O)C2=O`, the 50% inhibitory concentration (IC50) came to 6 µM.

In the case of `CC1=C(O)C2=C(C(=O)[C@]3(C[C@H]4C(C)(C)[C@@H](Cl)CC[C@]4(C)O)OC(C)(C)[C@H](Cl)C[C@]3(Cl)C2=O)C(=[N+]=[N-])C1=O`, the IC50 was less than 1 µM.

Regarding `C=C1CC[C@H](Cl)C(C)(C)[C@@H]1C[C@@]12OC(C)(C)[C@H](Cl)C[C@]1(Cl)C(=O)C1=C(C2=O)C(=[N+]=[N-])C(=O)C(C)=C1O`, the 50% inhibitory concentration (IC50) was less than 1 µM.

`Cc1c(O)cc2c(c1O)C(=O)C1=C[C@@H](Cl)C(C)(C)O[C@@]1(C[C@H]1C(C)(C)[C@@H](Cl)CC[C@]1(C)O)C2=O`: the IC50 was greater than 100 µM.

As for `Cc1c(O)cc2c(c1O)C(=O)C1C[C@@H](Cl)C(C)(C)O[C@@]1(C[C@H]1C(C)(C)[C@@H](Cl)CC[C@]1(C)O)C2=O` (stereo partly drawn), the 50% inhibitory concentration (IC50) was greater than 100 µM.

Regarding `C=C1CC[C@H](Br)C(C)(C)[C@@H]1C[C@@]12OC(C)(C)[C@H](Cl)C[C@]1(Cl)C(=O)c1c(O)cc(O)cc1C2=O`, the IC50 was found to be 3 µM.

As to `Cc1c(O)cc2c(c1O)C(=O)[C@@]1(Cl)C[C@@H](Cl)C(C)(C)O[C@@]1(C[C@H]1C(C)(C)[C@@H](Cl)CC[C@]1(C)O)C2=O`, the IC50 worked out at 15 µM.

For `CC1(C)O[C@@]2(C[C@H]3C(C)(C)[C@@H](Cl)CC[C@]3(C)O)C(=O)c3cc(O)cc(O)c3C(=O)[C@@]2(Cl)C[C@H]1Cl`, the IC50 turned out to be 10 µM.
